Here are results for 45 compounds from ChEMBL document CHEMBL3112420, “Discovery of 8-cyclopentyl-2-[4-(4-methyl-piperazin-1-yl)-phenylamino]-7-oxo-7,8-dihydro-pyrido[2,3-d]pyrimidine-6-carbonitrile (7x) as a potent inhibitor of cyclin-dependent kinase 4 (CDK4) and AMPK-related kinase 5 (ARK5)” (J Med Chem, 2014).

Calls of active or inactive are those of the source. The calls are words filed in the database; no cut-off is given here.

One test relates to DU-145. Put plainly: Cytotoxicity against human DU145 cells after 96 hrs by Cell-Titer Blue assay. In kind it is functional, cell-based. To be noted: DU-145, 96 h.
For another test, the system named is K562. Put plainly: Cytotoxicity against human K562 cells after 96 hrs by Cell-Titer Blue assay. It is filed as functional, cell-based. Conditions: K562, 96 h.
Test [1] concerns the target Cyclin-dependent kinase 2/cyclin E1 (Homo sapiens, UniProt P24941). In words: Inhibition of CDK2/cyclinE (unknown origin). In kind it is protein-complex assay.
Test [2] has as its target Cyclin-dependent kinase 1/cyclin B1 (Homo sapiens, UniProt P06493). Put plainly: Inhibition of CDK1/cyclinB (unknown origin). In kind it is protein-complex assay.
For test [3], the system named is MDA-MB-231. Put plainly: Induction of apoptosis in human MDA-MB-231 cells assessed as PARP cleavage at 1 to 10 uM after 24 hrs by Western blotting analysis. It is filed as functional, cell-based.
For test [4], the system named is MCF7. Put plainly: Induction of apoptosis in human MCF7 cells assessed as PARP cleavage at 1 to 10 uM after 24 hrs by Western blotting analysis. It is filed as functional, cell-based.
The subject of test [5] is MDA-MB-231. Put plainly: Cell cycle arrest in human MDA-MB-231 cells assessed as accumulation at sub-G1 phase at 0.5 to 1 uM after 48 hrs by propidium iodide staining-based flow cytometric analysis. In kind it is functional.
The subject of test [6] is MCF7. In words: Cell cycle arrest in human MCF7 cells assessed as accumulation at sub-G1 phase at 0.5 to 1 uM after 48 hrs by propidium iodide staining-based flow cytometric analysis. It is filed as functional.
The test system of test [7] is MDA-MB-231. In words: Cell cycle arrest in human MDA-MB-231 cells assessed as accumulation at G1 phase at 0.5 to 1 uM after 24 hrs by propidium iodide staining-based flow cytometric analysis. In kind it is functional. In a few lines:
(§1)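 Cells plated at 1.0 × 10^6 per dish, then treated 24 h later with increasing concentrations for 24 h. Floating and adherent cells were pooled, PBS-washed and fixed in ice-cold 70% ethanol for at least 24 h. They were then stained with propidium iodide plus RNase A for 30 min at 37 °C. Percentage of cells in each phase was read by flow cytometry.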

In test [8] the test system is MCF7. Put plainly: Cell cycle arrest in human MCF7 cells assessed as accumulation at G1 phase at 0.5 to 1 uM after 24 hrs by propidium iodide staining-based flow cytometric analysis. It is filed as functional. In a few lines:
as §1

For test [9], the target named is T1, Cyclin-dependent kinase 4/cyclin D1 (Homo sapiens) (UniProt P11802+P24385). Put plainly: Inhibition of recombinant CDK4/cyclinD1 in human MDA-MB-231 cells assessed as inhibition of retinoblastoma phosphorylation at Ser780 at 0.5 to 5 uM after 24 hrs by Western blotting analysis. In kind it is cell-based. In a few lines:
(§2)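 Breast carcinoma cells were given increasing concentrations for 24 h. Total lysates (100 μg, 10% SDS-PAGE) were immunoblotted with antibodies against Ser780-phosphorylated and non-phosphorylated RB. Bands were read on an infrared scanning system.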

In test [10] the target is T1, Cyclin-dependent kinase 4/cyclin D1 (Homo sapiens). Put plainly: Inhibition of recombinant CDK4/cyclinD1 in human MCF7 cells assessed as inhibition of retinoblastoma phosphorylation at Ser780 at 0.5 to 5 uM after 24 hrs by Western blotting analysis. In kind it is cell-based. In a few lines: as §2
In test [11] the target is Phosphatidylinositol 4,5-bisphosphate 3-kinase catalytic subunit delta isoform (Homo sapiens, UniProt O00329). In words: Inhibition of PI3Kdelta (unknown origin).
Chain of Phosphatidylinositol 4,5-bisphosphate 3-kinase catalytic subunit delta isoform (O00329 whole entry, canonical isoform): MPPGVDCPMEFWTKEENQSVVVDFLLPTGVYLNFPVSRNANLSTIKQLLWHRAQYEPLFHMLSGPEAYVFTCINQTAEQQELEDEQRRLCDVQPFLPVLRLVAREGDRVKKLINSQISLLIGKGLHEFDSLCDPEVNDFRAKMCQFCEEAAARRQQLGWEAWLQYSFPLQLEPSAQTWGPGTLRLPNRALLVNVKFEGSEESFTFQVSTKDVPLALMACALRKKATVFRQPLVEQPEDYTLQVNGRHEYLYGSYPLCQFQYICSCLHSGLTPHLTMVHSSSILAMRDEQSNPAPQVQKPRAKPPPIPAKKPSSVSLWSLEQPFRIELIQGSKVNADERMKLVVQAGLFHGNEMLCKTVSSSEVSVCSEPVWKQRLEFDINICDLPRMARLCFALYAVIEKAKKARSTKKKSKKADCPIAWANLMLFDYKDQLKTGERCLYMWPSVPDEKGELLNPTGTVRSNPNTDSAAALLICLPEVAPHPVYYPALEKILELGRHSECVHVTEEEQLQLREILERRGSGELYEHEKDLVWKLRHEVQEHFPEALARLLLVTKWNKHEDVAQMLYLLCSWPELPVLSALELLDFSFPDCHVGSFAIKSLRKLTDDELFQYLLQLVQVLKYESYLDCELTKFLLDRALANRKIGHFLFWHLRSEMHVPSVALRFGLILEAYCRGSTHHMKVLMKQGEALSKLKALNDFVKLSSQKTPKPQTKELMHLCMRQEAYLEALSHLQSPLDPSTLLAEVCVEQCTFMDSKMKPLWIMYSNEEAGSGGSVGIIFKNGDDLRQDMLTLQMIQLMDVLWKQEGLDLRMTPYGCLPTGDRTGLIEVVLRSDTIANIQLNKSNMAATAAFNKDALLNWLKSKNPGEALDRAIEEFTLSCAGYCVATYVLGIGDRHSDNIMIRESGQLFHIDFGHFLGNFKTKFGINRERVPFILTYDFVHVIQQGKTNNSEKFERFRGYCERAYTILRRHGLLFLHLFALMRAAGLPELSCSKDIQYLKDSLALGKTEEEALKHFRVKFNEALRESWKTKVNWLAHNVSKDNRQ
In test [12] the target is NUAK family SNF1-like kinase 1 (Homo sapiens, UniProt O60285). In words: Inhibition of ARK5 (unknown origin).
Chain of NUAK family SNF1-like kinase 1 (O60285 whole entry): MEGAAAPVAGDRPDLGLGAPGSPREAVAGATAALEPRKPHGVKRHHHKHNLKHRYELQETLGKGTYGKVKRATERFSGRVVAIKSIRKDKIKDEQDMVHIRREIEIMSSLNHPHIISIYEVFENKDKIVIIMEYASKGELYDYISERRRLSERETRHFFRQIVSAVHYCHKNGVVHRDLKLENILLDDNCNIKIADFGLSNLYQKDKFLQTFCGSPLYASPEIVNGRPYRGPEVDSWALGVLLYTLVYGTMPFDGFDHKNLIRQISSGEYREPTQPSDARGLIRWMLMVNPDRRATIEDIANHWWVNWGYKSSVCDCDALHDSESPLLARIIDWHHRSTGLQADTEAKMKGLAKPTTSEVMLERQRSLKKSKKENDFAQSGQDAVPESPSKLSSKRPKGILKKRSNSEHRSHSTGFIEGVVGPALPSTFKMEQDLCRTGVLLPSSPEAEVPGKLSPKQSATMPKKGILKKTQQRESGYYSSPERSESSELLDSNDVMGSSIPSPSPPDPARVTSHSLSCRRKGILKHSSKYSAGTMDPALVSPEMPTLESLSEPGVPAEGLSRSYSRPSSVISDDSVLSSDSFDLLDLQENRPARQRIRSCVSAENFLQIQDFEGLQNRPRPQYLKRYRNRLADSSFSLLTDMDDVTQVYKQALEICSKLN

Chain of Cyclin-dependent kinase 1/cyclin B1 (P06493 whole entry): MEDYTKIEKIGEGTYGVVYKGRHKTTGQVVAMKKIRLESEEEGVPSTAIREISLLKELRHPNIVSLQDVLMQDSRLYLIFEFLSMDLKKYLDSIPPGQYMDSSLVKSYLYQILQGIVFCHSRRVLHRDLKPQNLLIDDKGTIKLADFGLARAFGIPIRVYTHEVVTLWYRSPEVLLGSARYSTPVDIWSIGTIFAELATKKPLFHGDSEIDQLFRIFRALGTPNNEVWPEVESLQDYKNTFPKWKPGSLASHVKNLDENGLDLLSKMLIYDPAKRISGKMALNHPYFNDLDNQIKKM
Chain of Cyclin-dependent kinase 1/cyclin B1 (P14635 whole entry, further chain): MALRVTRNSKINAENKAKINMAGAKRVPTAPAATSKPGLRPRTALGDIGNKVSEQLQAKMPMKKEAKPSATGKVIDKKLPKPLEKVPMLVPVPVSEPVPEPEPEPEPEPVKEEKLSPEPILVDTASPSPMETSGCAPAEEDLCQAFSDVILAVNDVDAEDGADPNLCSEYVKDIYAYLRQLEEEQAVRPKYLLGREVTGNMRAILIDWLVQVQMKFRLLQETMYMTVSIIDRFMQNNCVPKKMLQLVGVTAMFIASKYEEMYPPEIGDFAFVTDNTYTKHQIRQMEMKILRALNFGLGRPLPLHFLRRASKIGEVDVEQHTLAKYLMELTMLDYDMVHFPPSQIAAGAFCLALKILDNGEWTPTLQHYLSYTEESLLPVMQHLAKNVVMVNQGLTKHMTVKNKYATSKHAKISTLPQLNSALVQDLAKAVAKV

Regarding `CN1CCN(c2ccc(Nc3ncc4cc(S(=O)(=O)c5ccc(Cl)cc5)c(=O)n(C5CCCC5)c4n3)cc2)CC1`, the results for the IC50 with DU-145 and in the test with K562 were 15 µM and 5 µM, respectively.
Taken in the same sequence, the figures for `N#Cc1cc2cnc(Nc3ccc(N4CCOCC4)cn3)nc2n(C2CCCC2)c1=O` were 15 µM and 5 µM.
For `COc1ccc(Nc2ncc3cc(C#N)c(=O)n(C4CCCC4)c3n2)cc1` the same measures were 25 µM and 75 µM.
For `N#Cc1cc2cnc(Nc3cccc4cccnc34)nc2n(C2CCCC2)c1=O` the same measures were 1 µM and 1 µM.
`CN1CCN(c2ccc(N(C(=O)c3ccc(C(F)(F)F)cc3)c3ncc4cc(C#N)c(=O)n(C5CCCC5)c4n3)cc2)CC1`: the concentration for half-maximal inhibition (IC50) amounted to 1 µM with DU-145 and 0.5 µM in the test on K562.
Take `CCCn1c(=O)c(C#N)cc2cnc(Nc3ccc(N4CCN(C)CC4)cc3)nc21`: the IC50 was found to be 15 µM in the test on DU-145 and 5 µM in the test with K562.
For the compound `CN1CCN(c2ccc(Nc3ncc4cc(C#N)c(=O)n(C5CC5)c4n3)cc2)CC1`, the half-maximal inhibitory concentration (IC50) in the test with DU-145 and in the test on K562 was 2.5 µM throughout.
In the case of `Nc1ccc2c(=S)c3ccccc3[nH]c2c1`, the IC50 in test [1] and in [2] was greater than 100 µM each time.
Take `CCCCCn1c(=O)c(C#N)cc2cnc(Nc3ccc(N4CCN(C)CC4)cc3)nc21`: the half-maximal inhibitory concentration (IC50) was determined as 1.5 µM with DU-145 and 0.75 µM in the test with K562.
As for `COc1ccc(Nc2ncc3cc(C#N)c(=O)n(C4CCCC4)c3n2)cc1OC`, the results for the concentration for half-maximal inhibition (IC50) with DU-145 and in the test on K562 were 5 µM and 2 µM, respectively.
For `N#Cc1cc2cnc(Nc3ccccc3O)nc2n(C2CCCC2)c1=O` the same measures were 15 µM and 15 µM.
For the compound `CN1CCN(c2ccc(Nc3ncc4cc(C#N)c(=O)n(C5CCCCC5)c4n3)cc2)CC1`, the concentration for half-maximal inhibition (IC50) in the test on DU-145 was 50 µM; with K562, 1.5 µM.
Taken in the same sequence, the figures for `N#Cc1cc2cnc(Nc3ccc(N4CCOCC4)cc3)nc2n(C2CCCC2)c1=O` were 15 µM and 5 µM.
Consider `CN1CCN(c2ccc(Nc3ncc4cc(S(C)(=O)=O)c(=O)n(C5CCCC5)c4n3)cc2)CC1`, for which the IC50 in the test on DU-145 and in the test with K562 was 5 µM each time.
Take `COc1ccc(CS(=O)(=O)c2cc3cnc(Nc4ccc(N5CCN(C)CC5)cc4)nc3n(C3CCCC3)c2=O)cc1[N+](=O)[O-]`: the IC50 with DU-145 turned out to be 5 µM; in the test with K562, 2 µM.
Taken in the same sequence, the figures for `N#Cc1cc2cnc(NCc3ccccc3)nc2n(C2CCCC2)c1=O` were 75 µM and 100 µM.
For `COc1ccc(F)cc1Nc1ncc2cc(C#N)c(=O)n(C3CCCC3)c2n1` the same measures were 75 µM and 75 µM.
Taken in the same sequence, the figures for `COc1ccc(CS(=O)(=O)c2cc3cnc(Nc4ccc(N5CCN(C)CC5)cc4)nc3n(C3CCCC3)c2=O)cc1O` were 2 µM and 2 µM.
In the case of `CN1CCN(c2ccc(Nc3ncc4cc(C(=O)Nc5ccc(F)cc5)c(=O)n(C5CCCC5)c4n3)cc2)CC1`, the IC50 is 30 µM with DU-145 and 15 µM in the test on K562.
For `COc1ccccc1Nc1ncc2cc(C#N)c(=O)n(C3CCCC3)c2n1` the same measures were 30 µM and 15 µM.
On to `N#Cc1cc2cnc(Nc3ccc(Cl)cc3)nc2n(C2CCCC2)c1=O`, for which the IC50 in the test with DU-145 and in the test with K562 was 30 µM in each case.
Consider `COc1cc(Nc2ncc3cc(C#N)c(=O)n(C4CCCC4)c3n2)cc(OC)c1`, for which the IC50 in the test with DU-145 and in the test on K562 was 15 µM throughout.
On to `COc1cc(Nc2ncc3cc(C#N)c(=O)n(C4CCCC4)c3n2)cc(OC)c1OC`, for which the half-maximal inhibitory concentration (IC50) in the test with DU-145 was 5 µM; in the test with K562, 2.5 µM.
For `CN1CCN(c2ccc(Nc3ncc4cc(C#N)c(=O)n(C5CCCC5)c4n3)nc2)CC1` the same measures were 15 µM and 5 µM.
Taken in the same sequence, the figures for `N#Cc1cc2cnc(Nc3ccccn3)nc2n(C2CCCC2)c1=O` were 3 µM and 0.5 µM.
Regarding `N#Cc1cc2cnc(Nc3cccc4[nH]ccc34)nc2n(C2CCCC2)c1=O`, the IC50 in the test with DU-145 worked out at 15 µM; in the test with K562 it was 30 µM.
For the compound `CCn1c(=O)c(C#N)cc2cnc(Nc3ccc(N4CCN(C)CC4)cc3)nc21`, the results for the half-inhibitory concentration (IC50) in the test on DU-145 and in the test on K562 were 1.5 µM and 0.75 µM, respectively.
`CN1CCN(c2ccc(Nc3ncc4cc(C#N)c(=O)n(C)c4n3)cc2)CC1`: the IC50 in the test with DU-145 and with K562 was 75 µM each time.
As to `COc1ccc(Nc2ncc3cc(C#N)c(=O)n(C4CCCC4)c3n2)c(OC)c1`, the IC50 with DU-145 and in the test on K562 was 15 µM each time.
In the case of `CC(=O)N(c1ccc(N2CCN(C)CC2)cc1)c1ncc2cc(C#N)c(=O)n(C3CCCC3)c2n1`, the IC50 in the test on DU-145 was found to be 5 µM; in the test on K562 it was 0.75 µM.
Consider `N#Cc1ccnc(Nc2ncc3cc(C#N)c(=O)n(C4CCCC4)c3n2)c1`, for which the IC50 in the test on DU-145 was 30 µM; in the test with K562, 5 µM.
With `CN1CCN(c2ccc(Nc3ncc4cc([N+](=O)[O-])c(=O)n(C5CCCC5)c4n3)cc2)CC1`, the half-maximal inhibitory concentration (IC50) in the test with DU-145 worked out at 2.5 µM; in the test with K562 it was 0.75 µM.
`CN1CCN(c2ccc(Nc3ncc4cc(C#N)c(=O)[nH]c4n3)cc2)CC1`: the IC50 with DU-145 and with K562 was 30 µM each time.
Take `COc1cccc(Nc2ncc3cc(C#N)c(=O)n(C4CCCC4)c3n2)c1`: the values for the concentration for half-maximal inhibition (IC50) in the test with DU-145 and in the test on K562 were 0.5 µM and 5 µM, respectively.
Taken in the same sequence, the figures for `N#Cc1cc2cnc(N3CCN(c4ccc(C(F)(F)F)cn4)CC3)nc2n(C2CCCC2)c1=O` were 100 µM and 30 µM.
Take `CCCCn1c(=O)c(C#N)cc2cnc(Nc3ccc(N4CCN(C)CC4)cc3)nc21`: the IC50 in the test on DU-145 and in the test with K562 was 0.75 µM each time.
Take `N#Cc1cc2cnc(Nc3ccc4[nH]ccc4c3)nc2n(C2CCCC2)c1=O`: the half-inhibitory concentration (IC50) with DU-145 and in the test on K562 was 5 µM each time.
With `CC(C)n1c(=O)c(C#N)cc2cnc(Nc3ccc(N4CCN(C)CC4)cc3)nc21`, the 50% inhibitory concentration (IC50) in the test on DU-145 and in the test on K562 was 2.5 µM in each case.
As for `CN1CCN(c2ccc(Nc3ncc4cc(C(=O)Nc5ccc(Cl)cc5)c(=O)n(C5CCCC5)c4n3)cc2)CC1`, the IC50 in the test with DU-145 was determined as 30 µM; with K562, 5 µM.
In the case of `COc1ccc2cc(Nc3ncc4cc(C#N)c(=O)n(C5CCCC5)c4n3)ccc2n1`, the IC50 was determined as 3 µM with DU-145 and 0.25 µM with K562.
For `CN1CCN(c2ccc(Nc3ncc4cc(S(=O)(=O)Cc5ccc(Cl)cc5)c(=O)n(C5CCCC5)c4n3)cc2)CC1` the same measures were 75 µM and 10 µM.
Consider `N#Cc1ccc(Nc2ncc3cc(C#N)c(=O)n(C4CCCC4)c3n2)cc1`, for which the IC50 is 5 µM with DU-145 and 75 µM in the test on K562.
Take `N#Cc1cc2cnc(Nc3cnc4ccccc4c3)nc2n(C2CCCC2)c1=O`: the IC50 in the test on DU-145 and in the test with K562 was 5 µM each time.
Consider `CN1CCN(c2ccc(Nc3ncc4cc(S(=O)(=O)c5ccccc5)c(=O)n(C5CCCC5)c4n3)cc2)CC1`, for which the concentration for half-maximal inhibition (IC50) is 75 µM in the test on DU-145 and 30 µM in the test on K562.
As for `CC(=O)c1c(C)c2cnc(Nc3ccc(N4CCNCC4)cn3)nc2n(C2CCCC2)c1=O` [PALBOCICLIB], the outcome in the test on MDA-MB-231 [3], in the test with MCF7 [4], with MDA-MB-231 [5] and in the test on MCF7 [6] was inactive. Also, the outcome in the test on MDA-MB-231 [7] and in the test on MCF7 [8] was Active. The inhibition result in [9] and in test [10] was “Active” throughout. Besides, the 50% inhibitory concentration (IC50) in [11] was greater than 10 µM; in [12], greater than 5 µM; in the test with DU-145, 7.5 µM; with K562, 2 µM.
